# Screening results (PubChem)
# In the library only some 4.9% were active in any assay of this set; here they are far more common.
# HSF-1 act: increases HSF-1 driven luciferase reporter signal; NIH3T3-HGL HSF-1 luciferase reporter, MG132, 8 h; 100% = twice DMSO control signal; activation, % at 9 µM; hit rate 1.7% among 300,000; AID 504408;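 active means mean replicate activation of at least 50% with a set share of replicates each reaching 50%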;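 further: 0% = median of the neutral control wells and 100% = twice that signal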
# HSF1 inhib: HSF1 inhibition; hit rate 0.77% among 300,000; activity change, negative = inhibition, % at 7.5 µM (by protocol); NIH3T3-HGL HSE-luciferase, MG132-induced, luminescence 8 h; stronger effect = lower value;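 active means more than half of replicate wells show activity change below -50%, luminescence cut by over half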;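 further: luciferase reports HSF-1 transcriptional activity via heat shock element; 0% = median of DMSO wells and -100% = zero luminescence signal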
# CHT allo act: allosteric activators of human choline transporter CHT. Q9GZV3. CHT-expressing cells, membrane potential dye, choline EC20; stronger effect = higher value; LV-AA mutant CHT in HEK293 cells. B-score at 10 µM. hit rate 0.49% among 310,000. AID 488977;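 active means initial fluorescence not abnormally high and integrated response B-score, plate-corrected, over 3 SD above library mean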
# PHOSPHO1 block: blocks human PHOSPHO1 phosphatase activity; recombinant PHOSPHO1, absorbance phosphatase assay; inhibition, % at 13.3 µM; Q8TCT1; hit rate 1.1% among 290,000; AID 1565; in the data active means inhibition above about 60%
# CHT inh: inhibitors of human choline transporter CHT. CHT-expressing cells, membrane potential dye, choline response; stronger effect = lower value. B-score at 10 µM. hit rate 0.86% among 310,000. AID 488975;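 active means B-score over 3 SD under the library average, and starting fluorescence ratio not unusually high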;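 further: choline stimulus applied at its EC90 after an EC20 pre-addition; B-score computed on integrated fluorescence ratio after choline addition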
# Hep lipid drop: hepatic lipid droplet formation modulation. AML12 mouse hepatocytes, oleate lipid droplets, BODIPY imaging. inhibition, % at 6.5 µM. hit rate 0.4% among 240,000. AID 1656;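 active means lipid droplet intensity inhibited by at least 50%, with more than 500 cells counted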
#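 Technique: fluorescence imaging, 20x objective, two fields per well / Assay system: AML12 hepatocytes (mouse) / Measure: % inhibition of lipid droplet signal / Doses: 6.5 µM single-point dosing / Incubation: overnight exposure / Reagent: 100 µM oleic acid challenge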
# Numbers without * were called inactive; i = inactive; ? = inconclusive; . = not tested or not shown.
SMILES,HSF-1 act,HSF1 inhib,CHT allo act,PHOSPHO1 block,CHT inh,Hep lipid drop
CCOc1ccc(N)c(SSc2cc(OCC)ccc2N)c1,-22,-10,i,67*,i,3
Cc1ccc(CCNC(=O)C(C)n2nc(C)c3c(C)n(-c4ccccc4)nc3c2=O)cc1 (stereo not given),-6,-1,i,38,i,-29
COc1ccc(NC(=S)NNC(=O)Cn2nc([N+](=O)[O-])cc2C)cc1,15,3,i,79*,i,.
CCOC(=O)c1c(-c2ccc(C)o2)csc1NC(=S)NC(=O)c1ccccc1Br,85*,82,i,8,i,-21
COc1ccc(C(=O)NC(=S)NNC(=O)c2ccco2)cc1,-60,?,i,-61,i,-2
Cc1nn(C)c(C)c1CN(C)S(=O)(=O)c1ccc(F)cc1,-8,-5,i,-19,i,-24
Cc1ccc(CNC(N)=S)cc1,2,-4,i,33,i,13
COc1cc(OC)cc(C(=O)OCC(=O)NC(C)CCc2ccccc2)c1 (stereo not given),6,2,i,-6,i,-2
CC(C)C(=O)N(c1ccc2oc(=O)sc2c1)S(=O)(=O)c1ccccc1,17,16,i,92*,i,-6
CCSc1nnc(NC(=O)c2cccnc2Cl)s1,55*,18,i,-10,i,-15
COc1ccc(-n2nc(C(=O)NCC(=O)NCCN(C)C)c3ccccc3c2=O)c(OC)c1,-19,-4,i,28,i,2
CCCCN(C(=O)c1ccc([N+](=O)[O-])s1)c1c(N)n(CCCC)c(=O)[nH]c1=O,-70,-62*,i,.,i,.
Cc1cc(C)n(CCNC(=O)c2ccc3c(c2)OCO3)n1,58*,11,i,35,i,-15
C=Cn1c(C(=O)O)cc(CC)c1-c1ccccc1,-20,2,i,-7,i,-22
COc1ccc(C(=O)NC2CCCCCCC2)cc1OC,.,.,i,.,i,.
CCOC(=O)C1(CC2CCCCO2)CCN(Cc2c(C)cc(C)cc2-n2cccn2)CC1 (stereo not given),-16,-7,i,35,i,-13
CC1(C)OC(=O)N(CCC(=O)Nc2cccc(F)c2)C1(C)O (stereo not given),5,-4,i,-1,i,0
Cc1ccc(NC(=S)c2nc3ccccc3s2)cc1,-70,-65*,i,22,i,.
Fc1ccc(OCc2nc(-c3ccc(Br)o3)no2)c(F)c1,17,4,i,-11,i,.
CCn1cc(S(=O)(=O)Nc2ccc3c(c2)OCCO3)cn1,-83,-81*,i,35,i,9
O=C(NCCCN1CCOCC1)c1c(F)c(F)c(F)c(F)c1F,-4,1,i,-33,i,0
O=C(Nc1nc(-c2cccc3ccccc23)cs1)c1cnccn1,-13,3,i,-7,i,4
Cc1ccc(-n2c(Cn3nc(C(F)(F)F)cc3C)n[nH]c2=S)cc1,-2,0,i,81*,i,-3
COc1ccc(C(=O)c2c(C(F)(F)F)oc3c2C(=O)c2ccccc2C3=O)cc1,-94,-94*,i,97*,i,-28
Cc1cccc(-n2cc(-c3ccccc3)[nH]c2=S)c1,41,17,i,.,i,.
Cc1ccc(Cl)cc1NC(=O)CN1CCN(S(=O)(=O)N2CCC(C)CC2)CC1,21,1,i,18,i,-3
COc1ccccc1C(=O)NCCCNC(=O)c1ccccn1,79*,31,i,35,i,1
O=C(COC(=O)CNC(=O)c1ccccc1F)Nc1cccnc1Cl,-81,-77*,i,36,i,3
Cc1ccc(CN=C2Nc3ccccc3CS2)cc1,61*,34,i,-16,i,.
O=C(Nc1nnc(Cc2ccccc2F)s1)Nc1ccccc1F,24,14,i,34,i,1
